# Screening results deposited in PubChem by The Scripps Research Institute Molecular Screening Center.
# Only some compounds are listed: those with a hit (about 4.6% of all), similar ones and a draw of the others.
# OX1R antag-1: OX1R (HCRTR1) antagonists, primary screen, fluorescence, CHO/OX1R cells, Fluo-8 calcium, orexin A; Orexin/Hypocretin receptor type 1 (Homo sapiens), O43613; Fluo-8 calcium fluorescence; inhibition, % at 5 µM; 330,000 compounds, 0.43% hits;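 active = inhibition above its plate's threshold, mean inhibition of all tested compounds on the plate plus 3 SD, cut at about 37% in these data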;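 note: 0% = orexin A challenge wells and 100% = SB-334867-A antagonist wells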
# TAAR1 antag: human TAAR1 antagonists, primary screen, Fluo-8 calcium fluorescence, CHO RD-HGA16 cells; Trace amine-associated receptor 1 (Homo sapiens), Q96RJ0; antagonist; inhibition, % at 3 µM; 360,000 compounds, 1.5% hits; AID 624466, 2012;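 active = inhibition above a per-plate cutoff, the mean inhibition of test compounds on that plate plus 3 SD, cut at about 49% in these data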;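 note: 0% = DMSO plus EC80 beta-PEA response and 100% = DMSO alone without agonist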
# Target sequence (Q96RJ0 whole entry, looked up): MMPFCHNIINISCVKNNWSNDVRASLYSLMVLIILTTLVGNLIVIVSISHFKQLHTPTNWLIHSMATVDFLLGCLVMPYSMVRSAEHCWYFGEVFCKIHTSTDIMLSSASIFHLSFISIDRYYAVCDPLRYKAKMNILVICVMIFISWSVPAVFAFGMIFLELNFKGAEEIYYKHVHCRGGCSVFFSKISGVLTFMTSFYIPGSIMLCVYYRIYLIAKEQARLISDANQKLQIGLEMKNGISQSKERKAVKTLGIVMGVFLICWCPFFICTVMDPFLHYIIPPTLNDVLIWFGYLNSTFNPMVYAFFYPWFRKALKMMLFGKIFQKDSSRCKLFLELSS
#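 Test system: CHO RD-HGA16 cells bearing hTAAR1 | Reagent: β-PEA, EC80 | Compound dosing: 3 µM, single point | Schedule: Dye loading 75 min at 37 °C, then 30 min room temperature | Signal: Calcium fluorescence with Fluo-8 | Evaluation: Percent inhibition of PEA-evoked calcium signal, max/basal emission ratio | Control set: DMSO-only wells and EC80 β-PEA-stimulated wells | Repeats: Singlicate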
# CHO parental Ca: ATP-evoked calcium signal inhibitors, parental CHO, primary screen, counter-screen for OX1R antagonist project, cell-based, fluorescence, Fluo-8 calcium dye | parental CHO-K1, ATP-induced calcium, Fluo-8 fluorescence | inhibition, % at 5.6 µM | 330,000 compounds, 0.63% hits | AID 463079, 2010;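 active = inhibition above that plate's mean sample inhibition plus 3 SD, cut at about 26% in these data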;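 note: 0% = ATP-challenged DMSO wells and 100% = DMSO wells without ATP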
#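 Material: Parental CHO cells | Reagent: ATP | Compound dosing: Single nominal dose of 5.6 µM per compound | Detection: Intracellular calcium via Fluo-8 no-wash fluorescent dye | Read-out: % inhibition of ATP-induced calcium mobilization | Benchmarks: Low control ATP plus DMSO, high control DMSO only | Replicates: Singlicate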
# GPR7 antag: GPR7 receptor antagonists, primary screen, cell-based, fluorescence, single concentration. Neuropeptides B/W receptor type 1 (Homo sapiens), P48145. 290,000 compounds, 1.1% hits. AID 1861, 2009. GPR7-expressing cells, fluorescence antagonist assay. inhibition, % at 4.4 µM; in the data active = inhibition above about 16%, passing the limit was not always enough;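 note: cells stimulated with the agonist NPW; 0% = agonist with vehicle and 100% = vehicle without agonist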
# Target sequence (P48145 whole entry, looked up): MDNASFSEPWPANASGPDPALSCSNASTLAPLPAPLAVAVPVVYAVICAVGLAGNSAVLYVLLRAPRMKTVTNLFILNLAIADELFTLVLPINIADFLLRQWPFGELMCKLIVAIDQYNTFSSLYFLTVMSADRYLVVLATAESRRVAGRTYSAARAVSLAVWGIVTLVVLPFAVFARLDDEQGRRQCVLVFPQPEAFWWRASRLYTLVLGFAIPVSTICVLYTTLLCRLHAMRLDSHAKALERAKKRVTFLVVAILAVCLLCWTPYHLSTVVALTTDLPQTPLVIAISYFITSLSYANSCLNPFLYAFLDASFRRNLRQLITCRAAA
# TAAR1 ag: human TAAR1 agonists, primary screen, Fluo-8 calcium fluorescence, CHO RD-HGA16 cells. vehicle wells 0%, saturating PEA agonist 100%. activation, % at 3 µM. 360,000 compounds, 0.99% hits. Trace amine-associated receptor 1 (Homo sapiens), Q96RJ0;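 active = activation above the mean activation of all test compounds in the run plus 3 SD, cut at about 38% in these data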
#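 Test system: RD-HGA16 (CHO) cells co-expressing Gα16 and hTAAR1 / Benchmarks: DMSO vehicle as 0%, PEA at EC100 as 100% / Repeats: no replicates (n 1) / Measure: % activation from peak over basal fluorescence ratio, DMSO-to-PEA scaled / Timing: 17-24 h plating, Fluo-8 75 min 37 °C, 30 min RT / Technique: kinetic Fluo-8 calcium fluorescence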
# OX1R antag-2: antagonists of human orexin 1 receptor (OX1R); inhibition, % at 6.6 µM; OX1R-expressing cells, FRET antagonist read-out; Orexin/Hypocretin receptor type 1 (Homo sapiens), O43613; 330,000 compounds, 1.8% hits; in the data active = inhibition mostly above about 38%, no sharp cut-off; inactive = mostly below about 40%;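 note: 0% = agonist challenge alone and 100% = reference antagonist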
# * marks the source's active call; other numbers are inactive results; . = no result given.
SMILES,OX1R antag-1,TAAR1 antag,CHO parental Ca,GPR7 antag,TAAR1 ag,OX1R antag-2
COc1ccc(-c2cc(C(=O)OCC(=O)N3CCOCC3)c3ccccc3n2)cc1,27,-4,-21,.,7,55*
O=C(Nc1ccc(Cl)c(C(F)(F)F)c1)c1ccncc1,-7,-25,-12,3,21,32
COc1ccc2c(c1)CCc1c(C(=O)NCCc3ccc(OC)c(OC)c3)noc1-2,-21,49*,-22,-15,12,26
O=C(Nc1ccccc1)OCCCc1ccccc1,-19,-16,-15,-7,-2,10
O=C(Cc1ccccc1)Nc1cccc(-c2nnc(-c3ccco3)o2)c1,-20,35,-24,7,22,15
COc1ccc(C(=O)NCc2cccnc2)cc1S(=O)(=O)N1CCCc2ccccc21,-19,-19,13,-4,3,28
Cc1ccc(C)c(OCCC(=O)OCC(=O)NCc2ccccc2)c1,-20,-27,5,.,-2,16
COc1cccc2sc(NNC(=O)COc3ccccc3)nc12,-13,-23,-12,0,5,33
COc1ccc(CCNC(=O)C2CC(c3ccccc3F)=NO2)cc1 (stereo unspecified),-7,0,-14,.,12,14
COc1cccc(CNc2cccc3cccnc23)c1O,-17,6,13,-7,10,54*
CN(C(=O)c1ccc2nccnc2c1)C1CCCCC1,3,-46,-5,-11,2,11
CN(C)NC1=CC(=[N+]2CCCC2)CC(C)(C)C1,-1,-7,1,-2,1,23
CC[N+]1=C(C)C(C)(C)c2cc(C)ccc21,70*,17,64*,1,2,43
CCOP(=O)(OCC)c1nc(/C=C/c2ccccc2)oc1NCc1ccccc1,-15,20,-19,-12,8,8
CON(C)S(=O)(=O)c1cccc(C(=O)Nc2ccc(S(=O)(=O)NC3=NCCCCC3)cc2)c1,.,-7,.,.,7,.
COc1ccc(S(=O)(=O)N(C)[C@H]2C[C@H]3c4cc(-c5ccccc5)ccc4CCN3C(=O)[C@H]2[C@H](C)O)cc1,.,56*,.,.,8,.
COc1ccccc1CNC(=O)COC(=O)/C=C/c1cccs1,-8,-6,-6,19*,1,11
O=C(Cn1nc(-c2ccccc2)ccc1=O)NCc1ccc2c(c1)OCO2,0,-3,-9,18,18,72*
O=C(Nc1ccc(-c2csc(Nc3ccc(Cl)cc3)n2)cc1)c1ccccc1,2,51*,1,.,4,7
COc1ccc(C(=O)O)cc1S(=O)(=O)NC(C)C12CC3CC(CC(C3)C1)C2 (stereo unspecified),45*,13,34*,.,7,2
NC(=O)c1c(NC(=O)c2ccc(F)cc2Cl)sc2c1CCC2,-16,-4,-16,-11,-3,44*
COc1ccc(OC)c(Cc2nnc(CCC(=O)NC(C3CC3)C3CC3)o2)c1,-10,-7,-8,-4,1,10
CN1CCN(S(=O)(=O)c2cccc(C(=O)N(C)Cc3c(F)cccc3Cl)c2)CC1,-37,12,-33,.,1,8
COc1ccccc1Cc1c(-c2ccccc2)nc2cc(C)c(Br)c(C)n12,.,-28,.,.,-1,.
Cc1cc(=O)n2c3ccccc3n(CC(O)CN3CCCCC3)c2c1C#N (stereo unspecified),-35,3,-20,-4,3,6
SMILES,OX1R antag-1,TAAR1 antag,CHO parental Ca,GPR7 antag,TAAR1 ag,OX1R antag-2
CCCc1nc2sc3ccccc3c(=O)c2c(=O)n1Cc1ccco1,.,1,.,-9,68*,.
O=C(CCCN1C(=O)/C(=C\c2ccccc2)SC1=S)N1CCOCC1,46*,18,33*,.,7,32
CCN(CC(=O)Nc1ccc(Br)cc1)C(=O)Cc1cccc(F)c1,-9,5,-20,-3,3,49*
CCN(CC)S(=O)(=O)c1ccc(OC)c(NS(=O)(=O)c2cccc(C(=O)O)c2)c1,-11,-1,5,-7,1,15
C=CCn1c(-c2csc(-c3ccc(OC)c(OC)c3)n2)n[nH]c1=S,-9,-16,72*,-7,0,32
CCc1ccc(S(=O)(=O)/N=C2\C=C(Nc3ccc(C(=O)O)cc3)C(=O)c3ccccc32)cc1,-11,25,-16,-29,9,52*
COc1cccc(-n2nnnc2S(C)(=O)=O)c1,-1,.,19,28*,.,10
Cc1ccc[n+](CC(=O)Nc2cc(C(F)(F)F)ccc2Cl)c1,5,0,7,-2,13,21
Cc1[nH]c2c(C)cccc2c1CCNC(=O)c1ccc2c(c1[N+](=O)[O-])C(=O)c1ccccc1C2=O,5,20,2,-3,4,75
O=C(Nc1cccc(C(F)(F)F)c1)NC1CCN(S(=O)(=O)c2ccc(F)cc2)CC1,-5,18,34*,10,13,7
Cc1ccc(CNC(=O)CSc2nc(N3CCCCC3)nc(N3CCCCC3)n2)cc1,-5,-6,-24,-10,1,21
O=C(Nc1nccs1)c1ccc2ccccc2c1,-25,13,-26,-5,11,7
Cc1noc(C)c1C(=O)N1CCCC(C(=O)c2cccc(OC(C)C)c2)C1 (stereo unspecified),-16,-3,-19,-7,1,7
Cc1ccccc1S(=O)(=O)Cc1ccc(C(=O)N2CCN(c3ncccn3)CC2)o1,-2,15,-14,-4,14,29
